Results on two compounds are retold here after ChEMBL document CHEMBL4196142, “Efficacy of Apigenin and Miltefosine Combination Therapy against Experimental Cutaneous Leishmaniasis” (J Nat Prod, 2018).

Data set [1] concerns Leishmania amazonensis. Briefly: Antileishmanial activity against stationary-phase Leishmania amazonensis MHOM/BR/75/LTB0016 promastigotes infected in human THP1-derived macrophages at test compound to miltefosine ratio of 2:3 by serial dilution based light microscopic method. It counts as functional, organism-based.
Data set [2] concerns Leishmania amazonensis. Briefly: Antileishmanial activity against stationary-phase Leishmania amazonensis MHOM/BR/75/LTB0016 promastigotes infected in human THP1-derived macrophages at test compound to miltefosine ratio of 1:4 by serial dilution based light microscopic method. It counts as functional, organism-based.
Data set [3] deals with Leishmania amazonensis. Briefly: Synergistic antileishmanial activity against stationary-phase Leishmania amazonensis MHOM/BR/75/LTB0016 promastigotes infected in Balb/c mouse assessed as reduction in lesion size at 1 mg/kg, po administered once daily via orogastric tube starting from 7 days post infection for 32 days measured twice weekly during compound dosing in presence of 4 mg/kg miltefosine by caliper method relative to control. Also noted: scale not given: the % may be the effect or the level left. The data set is classed as functional. Put shortly:
(§1)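 Female BALB/c mice, 10−12 weeks, were infected intradermally in the right ear with 2 × 10^6 stationary-phase promastigotes in 10 μL PBS. From day 7 post-infection, dosing was oral by orogastric tube once daily, seven times per week, until day 32. Compound in DMSO (1% v/v), miltefosine in PBS; controls got vehicle suspension with DMSO 0.2% v/v. Lesion size was read by dial caliper twice weekly; n = 5.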

Data set [4] deals with Leishmania amazonensis. Briefly: Synergistic antileishmanial activity against stationary-phase Leishmania amazonensis MHOM/BR/75/LTB0016 promastigotes infected in human THP1-derived macrophages assessed as fractional inhibitory concentration at test compound to miltefosine ratio of 2:3 by serial dilution based light microscopic method. It counts as functional. Put shortly:
(§2)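 In the infected THP-1 macrophage fixed-ratio assay, FIC and ∑FIC came from each ratio's EC50 by the modified fixed-ratio isobologram method. Mean ∑FIC was the average of the ∑FICs and was used to classify the interaction; isobolograms were plotted from each ratio's FIC values.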

For data set [5], the system named is Mus musculus. Briefly: Hepatotoxicity in Balb/c mouse infected with stationary-phase Leishmania amazonensis MHOM/BR/75/LTB0016 promastigotes assessed as serum ALT level at 1 mg/kg, po administered once daily via orogastric tube for 32 days starting from 7 days post infection measured post last dose in presence of 4 mg/kg miltefosine (reference value: 88.41 +/- 8.77 U/L). The data set is classed as toxicity, organism-based. The following applies: in vivo. An outline of the steps: (§3)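 Infected female BALB/c mice, dosed orally once daily from day 7 to day 32, had serum AST, ALT and creatinine measured by dry chemistry technology at the PDTIS-FIOCRUZ facility. Mean ± SE, n = 5.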

Data set [6] has as its system Leishmania amazonensis. Briefly: Antileishmanial activity against stationary-phase Leishmania amazonensis MHOM/BR/75/LTB0016 promastigotes infected in human THP1-derived macrophages at test compound to miltefosine ratio of 3:2 by serial dilution based light microscopic method. It counts as functional, organism-based.
Data set [7] deals with Leishmania amazonensis. Briefly: Antileishmanial activity against stationary-phase Leishmania amazonensis MHOM/BR/75/LTB0016 promastigotes infected in human THP1-derived macrophages by serial dilution based light microscopic method. The data set is classed as functional, organism-based.
In data set [8] the test system is Mus musculus. Briefly: Renal toxicity in Balb/c mouse infected with stationary-phase Leishmania amazonensis MHOM/BR/75/LTB0016 promastigotes assessed as serum creatinine level at 1 mg/kg, po administered once daily via orogastric tube for 32 days starting from 7 days post infection measured post last dose in presence of 4 mg/kg miltefosine (reference value: 0.61 +/- 0.06 mg/dl). The following applies: in vivo. It counts as organism-based. Put shortly: as §3

The test system of data set [9] is Leishmania amazonensis. Briefly: Synergistic antileishmanial activity against stationary-phase Leishmania amazonensis MHOM/BR/75/LTB0016 promastigotes infected in Balb/c mouse assessed as reduction in parasite load at 1 mg/kg, po administered once daily via orogastric tube starting from 7 days post infection for 32 days in presence of 4 mg/kg miltefosine by dilution method relative to control. The data set is classed as functional. Also noted: scale not given: the % may be the effect or the level left. An outline of the steps:
(§4)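 Ear infection and daily oral dosing were as for the lesion study in female BALB/c mice, ending at euthanasia on day 32. Infected ears were excised, weighed, minced in Schneider's medium with 10% FCS and serially diluted. Viable parasites per ear were estimated from the highest dilution still growing promastigotes after 7 days at 26 °C. Mean ± SE, n = 5 ears.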

Data set [10] relates to Mus musculus. Briefly: Hepatotoxicity in Balb/c mouse infected with stationary-phase Leishmania amazonensis MHOM/BR/75/LTB0016 promastigotes assessed as serum AST level at 2 mg/kg, po administered once daily via orogastric tube for 32 days starting from 7 days post infection measured post last dose (reference value: 161.1 +/- 20.99 U/L). The following applies: in vivo. The data set is classed as toxicity, organism-based. Put shortly: as §3

Data set [11] deals with Mus musculus. Briefly: Renal toxicity in Balb/c mouse infected with stationary-phase Leishmania amazonensis MHOM/BR/75/LTB0016 promastigotes assessed as serum creatinine level at 2 mg/kg, po administered once daily via orogastric tube for 32 days starting from 7 days post infection measured post last dose (reference value: 0.61 +/- 0.06 mg/dl). It counts as organism-based. The following applies: in vivo. Put shortly:
as §3

Data set [12] deals with Leishmania amazonensis. Briefly: Antileishmanial activity against stationary-phase Leishmania amazonensis MHOM/BR/75/LTB0016 promastigotes infected in Balb/c mouse assessed as reduction in parasite load at 2 mg/kg, po administered once daily via orogastric tube starting from 7 days post infection for 32 days by dilution method. The data set is classed as functional, organism-based. Put shortly: as §4

For data set [13], the system named is Leishmania amazonensis. Briefly: Synergistic antileishmanial activity against stationary-phase Leishmania amazonensis MHOM/BR/75/LTB0016 promastigotes infected in human THP1-derived macrophages assessed as fractional inhibitory concentration at test compound to miltefosine ratio of 1:4 by serial dilution based light microscopic method. It counts as functional. An outline of the steps: as §2

In data set [14] the test system is Mus musculus. Briefly: Hepatotoxicity in Balb/c mouse infected with stationary-phase Leishmania amazonensis MHOM/BR/75/LTB0016 promastigotes assessed as serum ALT level at 2 mg/kg, po administered once daily via orogastric tube for 32 days starting from 7 days post infection measured post last dose (reference value: 88.41 +/- 8.77 U/L). It counts as toxicity, organism-based. The following applies: in vivo. Put shortly:
as §3

In data set [15] the test system is Mus musculus. Briefly: Hepatotoxicity in Balb/c mouse infected with stationary-phase Leishmania amazonensis MHOM/BR/75/LTB0016 promastigotes assessed as serum AST level at 1 mg/kg, po administered once daily via orogastric tube for 32 days starting from 7 days post infection measured post last dose in presence of 4 mg/kg miltefosine (reference value: 161.1 +/- 20.99 U/L). It counts as toxicity, organism-based. The following applies: in vivo. Put shortly:
as §3

Data set [16] deals with Leishmania amazonensis. Briefly: Antileishmanial activity against stationary-phase Leishmania amazonensis MHOM/BR/75/LTB0016 promastigotes infected in Balb/c mouse assessed as reduction in lesion size at 2 mg/kg, po administered once daily via orogastric tube starting from 7 days post infection for 32 days measured twice weekly during compound dosing by caliper method. The data set is classed as functional, organism-based. Put shortly: as §1

In data set [17] the test system is Leishmania amazonensis. Briefly: Synergistic antileishmanial activity against stationary-phase Leishmania amazonensis MHOM/BR/75/LTB0016 promastigotes infected in human THP1-derived macrophages assessed as fractional inhibitory concentration at test compound to miltefosine ratio of 4:1 by serial dilution based light microscopic method. The data set is classed as functional. An outline of the steps:
as §2

Data set [18] deals with Leishmania amazonensis. Briefly: Synergistic antileishmanial activity against stationary-phase Leishmania amazonensis MHOM/BR/75/LTB0016 promastigotes infected in human THP1-derived macrophages assessed as fractional inhibitory concentration at test compound to miltefosine ratio of 3:2 by serial dilution based light microscopic method. It counts as functional. An outline of the steps: as §2

The test system of data set [19] is Leishmania amazonensis. Briefly: Antileishmanial activity against stationary-phase Leishmania amazonensis MHOM/BR/75/LTB0016 promastigotes infected in human THP1-derived macrophages at test compound to miltefosine ratio of 4:1 by serial dilution based light microscopic method. The data set is classed as functional, organism-based.
The test system of data set [20] is Leishmania amazonensis. Briefly: Antileishmanial activity against stationary-phase Leishmania amazonensis MHOM/BR/75/LTB0016 promastigotes infected in human THP1-derived macrophages at apigenin to test compound ratio of 2:3 by serial dilution based light microscopic method. The data set is classed as functional, organism-based.
The subject of data set [21] is Leishmania amazonensis. Briefly: Antileishmanial activity against stationary-phase Leishmania amazonensis MHOM/BR/75/LTB0016 promastigotes infected in Balb/c mouse assessed as reduction in parasite load at 8 mg/kg, po administered once daily via orogastric tube starting from 7 days post infection for 32 days by dilution method. The data set is classed as functional, organism-based. Put shortly: as §4

Data set [22] concerns Leishmania amazonensis. Briefly: Synergistic antileishmanial activity against stationary-phase Leishmania amazonensis MHOM/BR/75/LTB0016 promastigotes infected in human THP1-derived macrophages assessed as fractional inhibitory concentration at apigenin to test compound ratio of 1:4 by serial dilution based light microscopic method. The data set is classed as functional. Put shortly: as §2

Data set [23] relates to Leishmania amazonensis. Briefly: Antileishmanial activity against stationary-phase Leishmania amazonensis MHOM/BR/75/LTB0016 promastigotes infected in human THP1-derived macrophages at apigenin to test compound ratio of 1:4 by serial dilution based light microscopic method. The data set is classed as functional, organism-based.
Data set [24] concerns Leishmania amazonensis. Briefly: Antileishmanial activity against stationary-phase Leishmania amazonensis MHOM/BR/75/LTB0016 promastigotes infected in human THP1-derived macrophages at apigenin to test compound ratio of 4:1 by serial dilution based light microscopic method. The data set is classed as functional, organism-based.
Data set [25] relates to Leishmania amazonensis. Briefly: Antileishmanial activity against stationary-phase Leishmania amazonensis MHOM/BR/75/LTB0016 promastigotes infected in Balb/c mouse assessed as reduction in lesion size at 8 mg/kg, po administered once daily via orogastric tube starting from 7 days post infection for 32 days measured twice weekly during compound dosing by caliper method. It counts as functional, organism-based. An outline of the steps: as §1

For data set [26], the system named is Leishmania amazonensis. Briefly: Synergistic antileishmanial activity against stationary-phase Leishmania amazonensis MHOM/BR/75/LTB0016 promastigotes infected in human THP1-derived macrophages assessed as fractional inhibitory concentration at apigenin to test compound ratio of 4:1 by serial dilution based light microscopic method. The data set is classed as functional. Put shortly: as §2

In data set [27] the test system is Mus musculus. Briefly: Renal toxicity in Balb/c mouse infected with stationary-phase Leishmania amazonensis MHOM/BR/75/LTB0016 promastigotes assessed as serum creatinine level at 8 mg/kg, po administered once daily via orogastric tube for 32 days starting from 7 days post infection measured post last dose (reference value: 0.61 +/- 0.06 mg/dl). It counts as organism-based. The following applies: in vivo. An outline of the steps: as §3

The test system of data set [28] is Mus musculus. Briefly: Hepatotoxicity in Balb/c mouse infected with stationary-phase Leishmania amazonensis MHOM/BR/75/LTB0016 promastigotes assessed as serum ALT level at 8 mg/kg, po administered once daily via orogastric tube for 32 days starting from 7 days post infection measured post last dose (reference value: 88.41 +/- 8.77 U/L). It counts as toxicity, organism-based. The following applies: in vivo. Put shortly:
as §3

In data set [29] the test system is Leishmania amazonensis. Briefly: Synergistic antileishmanial activity against stationary-phase Leishmania amazonensis MHOM/BR/75/LTB0016 promastigotes infected in human THP1-derived macrophages assessed as fractional inhibitory concentration at apigenin to test compound ratio of 3:2 by serial dilution based light microscopic method. The data set is classed as functional. An outline of the steps: as §2

The subject of data set [30] is Mus musculus. Briefly: Hepatotoxicity in Balb/c mouse infected with stationary-phase Leishmania amazonensis MHOM/BR/75/LTB0016 promastigotes assessed as serum AST level at 8 mg/kg, po administered once daily via orogastric tube for 32 days starting from 7 days post infection measured post last dose (reference value: 161.1 +/- 20.99 U/L). It counts as toxicity, organism-based. The following applies: in vivo. An outline of the steps: as §3

In data set [31] the test system is Leishmania amazonensis. Briefly: Antileishmanial activity against stationary-phase Leishmania amazonensis MHOM/BR/75/LTB0016 promastigotes infected in human THP1-derived macrophages at apigenin to test compound ratio of 3:2 by serial dilution based light microscopic method. The data set is classed as functional, organism-based.
The subject of data set [32] is Leishmania amazonensis. Briefly: Synergistic antileishmanial activity against stationary-phase Leishmania amazonensis MHOM/BR/75/LTB0016 promastigotes infected in human THP1-derived macrophages assessed as fractional inhibitory concentration at apigenin to test compound ratio of 2:3 by serial dilution based light microscopic method. It counts as functional. An outline of the steps:
as §2

SMILES strings stand for the structures. Activity calls are given as the source filed them. The rule behind the calls is not given here.

The EC50 is the concentration at which the effect is half-maximal. With `O=c1cc(-c2ccc(O)cc2)oc2cc(O)cc(O)c12` [APIGENIN], the EC50 in data set [1] was determined as 0.73 µM; in [2], 0.16 µM; in data set [6], 1.43 µM; in data set [7] it was 3.85 µM; in data set [19], 2.99 µM. The Activity came out at 75% in data set [3]; 53.55 U/L in data set [5]; 0.69 mg/dL in data set [8]; 95% in data set [9]; 100.5 U/L in [10]; 0.63 mg/dL in data set [11]. For the same compound, the Activity in [14] stood at 43.21 U/L; in data set [15] it was 115.1 U/L. The FIC50 turned out to be 0.18 in data set [4], 0.04 in data set [13], 0.77 in [17] and 0.37 in [18]. Further, the result in data set [12] and in data set [16] was Active.
Take `CCCCCCCCCCCCCCCCOP(=O)([O-])OCC[N+](C)(C)C` [MILTEFOSINE]: the EC50 is 1.53 µM in data set [20]; 1.13 µM in [23]; 0.44 µM in data set [24]; 0.75 µM in data set [7]; 0.73 µM in data set [31]. For the same compound, the result in data set [21] and in data set [25] was Active. The FIC50 in data set [22] was determined as 1.5; in data set [26] it was 0.58; in data set [29] it was 0.96; in data set [32], 2.03. In addition, the Activity amounted to 0.66 mg/dL in data set [27], 61.14 U/L in [28] and 271.1 U/L in [30].
